From ChEMBL document CHEMBL1949521, “Discovery of CC-930, an orally active anti-fibrotic JNK inhibitor” (Bioorg Med Chem Lett, 2012)

Assays:
[1] = target: c-Jun N-terminal kinase, JNK (Homo sapiens, UniProt P45983+P53779+P45984); test: Inhibition of JNK-mediated GST tagged c-Jun phosphorylation in human Jurkat T cells compound treated for 30 mins prior anisomycin stimulation measured after 40 mins by fluorescence spectrophotometry; type: cell-based
[2] = target: Mitogen-activated protein kinase 14 (Homo sapiens, UniProt Q16539); test: Inhibition of p38alpha using myelin basic protein as substrate preincubated for 15 mins prior ATP addition measured after 60 mins by scintillation counting
Mitogen-activated protein kinase 14, sequence (Q16539 whole entry): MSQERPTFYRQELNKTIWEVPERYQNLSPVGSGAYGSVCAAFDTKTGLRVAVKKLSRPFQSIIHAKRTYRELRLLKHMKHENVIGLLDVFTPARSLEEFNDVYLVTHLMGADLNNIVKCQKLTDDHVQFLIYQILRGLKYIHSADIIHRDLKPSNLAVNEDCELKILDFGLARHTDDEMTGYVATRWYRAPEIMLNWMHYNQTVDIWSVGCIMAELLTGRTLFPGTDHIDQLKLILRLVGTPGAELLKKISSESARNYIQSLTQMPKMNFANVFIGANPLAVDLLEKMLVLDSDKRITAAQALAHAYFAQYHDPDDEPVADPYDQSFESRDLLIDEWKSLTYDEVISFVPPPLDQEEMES

[3] = target: Mitogen-activated protein kinase 8 (Homo sapiens, UniProt P45983); test: Inhibition of hexa-His-tagged JNK1 expressed in baculoviral system using GST-tagged c-Jun as substrate preincubated for 15 mins prior ATP addition measured after 60 mins by scintillation counting
Mitogen-activated protein kinase 8, sequence (P45983 whole entry): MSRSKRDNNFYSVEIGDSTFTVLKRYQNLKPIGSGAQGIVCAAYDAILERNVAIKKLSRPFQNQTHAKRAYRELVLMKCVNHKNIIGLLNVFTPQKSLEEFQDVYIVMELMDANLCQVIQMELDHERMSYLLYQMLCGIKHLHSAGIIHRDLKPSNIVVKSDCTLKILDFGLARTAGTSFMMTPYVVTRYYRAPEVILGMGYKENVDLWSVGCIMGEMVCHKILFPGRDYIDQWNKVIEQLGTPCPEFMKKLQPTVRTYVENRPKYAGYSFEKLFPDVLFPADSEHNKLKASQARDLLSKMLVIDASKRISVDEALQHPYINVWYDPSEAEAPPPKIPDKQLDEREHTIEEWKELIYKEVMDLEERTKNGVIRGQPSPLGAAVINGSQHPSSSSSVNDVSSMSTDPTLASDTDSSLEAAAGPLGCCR

[4] = AUC in rat at 2 mg/kg, iv; type: ADME, organism-based; set-up: dose 2 mg/kg, route intravenous; conditions: plasma
How it was run: (§1)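 Rats dosed intravenously at 2 mg/kg in a solution of 5% DMA and 30% PEG 400.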

[5] = Clearance in cynomolgus monkey at 1 mg/kg, iv; type: ADME, organism-based, Macaca fascicularis; set-up: dose 1 mg/kg, route intravenous; conditions: in vivo
How it was run: (§2)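 Intravenous dose of 1 mg/kg given to monkeys in a solution of 5% DMA and 95% isotonic citrate buffer (50 mM, pH 5.0).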

[6] = Mean residence time in dog at 1 mg/kg, iv; type: ADME, organism-based, Canis lupus familiaris; set-up: dose 1 mg/kg, route intravenous; conditions: in vivo
[7] = Cmax in cynomolgus monkey at 10 mg/kg, po; type: ADME, organism-based, Macaca fascicularis; set-up: dose 10 mg/kg, route oral; conditions: in vivo
How it was run: (§3)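 Oral dose of 10 mg/kg given as a suspension in aqueous 0.5% CMC/0.25% Tween 80. Plasma AUC, Cmax and Tmax were taken from the oral arm. Bioavailability was derived against the intravenous arm in the same species.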

[8] = AUC in cynomolgus monkey at 1 mg/kg, iv; type: ADME, organism-based, Macaca fascicularis; set-up: dose 1 mg/kg, route intravenous; conditions: plasma; how it was run: as §2
[9] = Mean residence time in cynomolgus monkey at 1 mg/kg, iv; type: ADME, organism-based, Macaca fascicularis; set-up: dose 1 mg/kg, route intravenous; conditions: in vivo; how it was run: as §2
[10] = Volume of distribution at steady state in rat at 2 mg/kg, iv; type: ADME, organism-based; set-up: dose 2 mg/kg, route intravenous; conditions: in vivo, read-out: Vdss; how it was run: as §1
[11] = Oral bioavailability in rat; type: ADME, organism-based; conditions: in vivo
[12] = AUC in dog at 10 mg/kg, po; type: ADME, organism-based, Canis lupus familiaris, Plasma; set-up: dose 10 mg/kg, route oral; conditions: plasma; how it was run: as §3
[13] = Volume of distribution at steady state in cynomolgus monkey at 1 mg/kg, iv; type: ADME, organism-based, Macaca fascicularis; set-up: dose 1 mg/kg, route intravenous; conditions: in vivo, read-out: Vdss; how it was run: as §2
[14] = AUC in rat at 10 mg/kg, po; type: ADME, organism-based; set-up: dose 10 mg/kg, route oral; conditions: plasma; how it was run: as §3
[15] = Volume of distribution at steady state in dog at 1 mg/kg, iv; type: ADME, organism-based, Canis lupus familiaris; set-up: dose 1 mg/kg, route intravenous; conditions: in vivo, read-out: Vdss
[16] = Mean residence time in rat at 2 mg/kg, iv; type: ADME, organism-based; set-up: dose 2 mg/kg, route intravenous; conditions: in vivo; how it was run: as §1
[17] = AUC in dog at 1 mg/kg, iv; type: ADME, organism-based, Canis lupus familiaris, Plasma; set-up: dose 1 mg/kg, route intravenous; conditions: plasma
[18] = Tmax in cynomolgus monkey at 10 mg/kg, po; type: ADME, organism-based, Macaca fascicularis; set-up: dose 10 mg/kg, route oral; conditions: in vivo; how it was run: as §3
[19] = Clearance in dog at 1 mg/kg, iv; type: ADME, organism-based, Canis lupus familiaris; set-up: dose 1 mg/kg, route intravenous; conditions: in vivo
[20] = target: Mitogen-activated protein kinase 9 (Homo sapiens, UniProt P45984); test: Inhibition of hexa-His-tagged JNK2 expressed in baculoviral system using GST-tagged cJun as substrate preincubated for 15 mins prior ATP addition measured after 60 mins by scintillation counting
Mitogen-activated protein kinase 9, sequence (P45984 whole entry): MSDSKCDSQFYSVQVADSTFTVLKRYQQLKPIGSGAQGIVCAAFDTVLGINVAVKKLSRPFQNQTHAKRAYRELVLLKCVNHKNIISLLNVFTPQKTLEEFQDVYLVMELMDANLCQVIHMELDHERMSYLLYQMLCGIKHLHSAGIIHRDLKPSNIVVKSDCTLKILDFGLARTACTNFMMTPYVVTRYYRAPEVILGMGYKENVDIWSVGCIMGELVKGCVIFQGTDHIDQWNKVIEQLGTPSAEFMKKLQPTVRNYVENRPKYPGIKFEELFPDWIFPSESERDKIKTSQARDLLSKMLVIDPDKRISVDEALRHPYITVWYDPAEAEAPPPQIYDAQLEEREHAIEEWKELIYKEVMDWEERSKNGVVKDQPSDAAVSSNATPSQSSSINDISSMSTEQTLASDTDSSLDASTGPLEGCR

[21] = Oral bioavailability in rat at 10 mg/kg; type: ADME, organism-based; conditions: in vivo; how it was run: as §3
[22] = AUC in cynomolgus monkey at 10 mg/kg, po; type: ADME, organism-based, Macaca fascicularis; set-up: dose 10 mg/kg, route oral; conditions: plasma; how it was run: as §3
[23] = Oral bioavailability in dog at 10 mg/kg; type: ADME, organism-based, Canis lupus familiaris; conditions: in vivo; how it was run: as §3
[24] = Tmax in dog at 10 mg/kg, po; type: ADME, organism-based, Canis lupus familiaris; set-up: dose 10 mg/kg, route oral; conditions: in vivo; how it was run: as §3
[25] = Oral bioavailability in cynomolgus monkey at 10 mg/kg; type: ADME, organism-based, Macaca fascicularis; conditions: in vivo; how it was run: as §3
[26] = target: Mitogen-activated protein kinase 10 (Homo sapiens, UniProt P53779); test: Inhibition of hexa-His-tagged JNK3 expressed in baculoviral system using GST-tagged cJun as substrate preincubated for 15 mins prior ATP addition measured after 60 mins by scintillation counting
Mitogen-activated protein kinase 10, sequence (P53779 whole entry): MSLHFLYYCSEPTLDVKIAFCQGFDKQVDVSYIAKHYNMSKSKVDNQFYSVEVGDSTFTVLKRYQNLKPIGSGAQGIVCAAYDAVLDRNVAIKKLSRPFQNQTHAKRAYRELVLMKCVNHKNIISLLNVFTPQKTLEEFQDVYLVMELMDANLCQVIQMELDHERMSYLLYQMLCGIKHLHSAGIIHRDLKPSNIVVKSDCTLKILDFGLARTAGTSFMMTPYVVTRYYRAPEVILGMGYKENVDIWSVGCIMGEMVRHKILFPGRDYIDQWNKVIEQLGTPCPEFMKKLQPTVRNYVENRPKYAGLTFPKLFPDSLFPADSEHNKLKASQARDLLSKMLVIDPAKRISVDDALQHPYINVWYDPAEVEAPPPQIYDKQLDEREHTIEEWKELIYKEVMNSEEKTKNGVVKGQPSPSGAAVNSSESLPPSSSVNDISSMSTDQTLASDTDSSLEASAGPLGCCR

[27] = Tmax in rat at 10 mg/kg, po; type: ADME, organism-based; set-up: dose 10 mg/kg, route oral; conditions: in vivo; how it was run: as §3
[28] = Clearance in rat at 2 mg/kg, iv; type: ADME, organism-based; set-up: dose 2 mg/kg, route intravenous; conditions: in vivo; how it was run: as §1
[29] = Cmax in dog at 10 mg/kg, po; type: ADME, organism-based, Canis lupus familiaris; set-up: dose 10 mg/kg, route oral; conditions: in vivo; how it was run: as §3
[30] = Cmax in rat at 10 mg/kg, po; type: ADME, organism-based; set-up: dose 10 mg/kg, route oral; conditions: in vivo; how it was run: as §3
Rattus norvegicus = test: Antiinflammatory activity in CD rat assessed as inhibition of LPS-stimulated TNFalpha production at 30 mg/kg, po administered 1 hr prior LPS challenge measured after 90 mins by ELISA; type: functional
How it was run: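 Acute PK-PD model in rats: compound given by oral gavage at 10 or 30 mg/kg, then lipopolysaccharide injected, and plasma TNF-alpha release measured.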

[31] = AUC in po dosed rat; type: ADME, organism-based; conditions: plasma

Work on `C[C@]1(O)CC[C@H](Nc2ncc3nc(Nc4ccc(F)cc4F)n(C4CCOCC4)c3n2)CC1` yielded an IC50 [1] of 2500 nM, an IC50 [2] greater than 3000 nM and an IC50 [3] of 1200 nM.
For `CC(C)(O)[C@H]1CC[C@@H](c2ncc3nc(Nc4ccc(F)cc4F)n(C4CCOCC4)c3n2)C1`, the IC50 [1] was 1700 nM, the IC50 [2] was greater than 3000 nM and the IC50 [3] was 1300 nM.
`CC(C)(O)[C@H]1CC[C@H](Nc2ncc3nc(Nc4ccc(F)cc4F)n(C4CCCC4)c3n2)CC1` gave an IC50 [1] of 1800 nM, an IC50 [2] of 290 nM and an IC50 [3] of 170 nM.
Work on `CNC(=O)[C@H]1CC[C@H](Nc2ncc3nc(Nc4c(F)cc(F)cc4F)n([C@H]4CCOC4)c3n2)CC1` yielded an AUC [4] of 1.8 µM·h, a clearance [5] of 7.1 mL/min/kg and an MRT [6] of 60 min. The Cmax [7] was 11000 nM, the AUC [8] was 4.7 µM·h and the MRT [9] was 108 min. The Vd [10] was 2.5 L/kg, the bioavailability [11] was 33% and the AUC [12] was 3.3 µM·h. The Vd [13] was 0.8 L/kg, the IC50 [1] was 91 nM and the AUC [14] was 2.9 µM·h. For the same compound, the Vd [15] was 1.4 L/kg, the IC50 [2] was 4200 nM and the MRT [16] was 66 min. For the same compound, the AUC [17] was 1.4 µM·h, the Tmax [18] was 49.8 min and the clearance [19] was 24 mL/min/kg. It also gave an IC50 [20] of 10 nM, a bioavailability [21] of 33% and an AUC [22] of 23 µM·h. For the same compound, the bioavailability [23] was 24%, the Tmax [24] was 40.2 min and the IC50 [3] was 51 nM. For the same compound, the bioavailability [25] was 48%, the IC50 [26] was 7 nM and the Tmax [27] was 42 min. For the same compound, the clearance [28] was 39 mL/min/kg, the Cmax [29] was 860 nM and the Cmax [30] was 1200 nM.
In the case of `CC(C)(O)[C@H]1CC[C@H](Nc2ncc3nc(Nc4ccc(F)cc4F)n(C4CCOCC4)c3n2)CC1`, the IC50 [1] is reported as 1700 nM, the IC50 [2] is reported as 980 nM and the IC50 [3] is reported as 320 nM.
`CC(C)Nc1ncc2nc(Nc3c(F)cc(F)cc3F)n([C@H]3CC[C@@H](C(=O)NC4CC4)CC3)c2n1` showed a bioavailability [11] of 42%, an IC50 [1] of 200 nM and an IC50 [2] of 6200 nM. For the same compound, the bioavailability [23] was 20%, the inhibition in vivo at 30 mg/kg (Rattus norvegicus) was 92% and the IC50 [3] was 79 nM. For the same compound, the clearance [28] was 31 mL/min/kg and the AUC [31] was 4.7 µM·h.
Work on `Fc1ccc(Nc2nc3cnc(C4CCOCC4)nc3n2C2CCCC2)c(F)c1` yielded an IC50 [2] of 230 nM and an IC50 [3] of 900 nM.
Work on `CCO[C@H]1CC[C@H](Nc2ncc3nc(Nc4ccc(F)cc4F)n(C4CCOCC4)c3n2)CC1` yielded an IC50 [1] of 1600 nM, an IC50 [2] greater than 3000 nM and an IC50 [3] of 540 nM.
